Results taken from ChEMBL document CHEMBL4270638, “Sulfonyl-containing phenyl-pyrrolyl pentane analogues: Novel non-secosteroidal vitamin D receptor modulators with favorable physicochemical properties, pharmacokinetic properties and anti-tumor activity” (Eur J Med Chem, 2018).
Values after ≈ are worked out from the molar mass of the structure shown. Active and inactive are the calls of the source. No cut-off for these calls is given here.

Tests used:
[1] = tested on: MCF7; test: Induction of apoptosis in human MCF7 cells expressing scrambled siRNA assessed as early apoptotic cells at 1 uM after 24 hrs by Annexin-V-FITC/propidium iodide staining based flow cytometry (reference value: 0.93%); assay type: functional
[2] = tested on: MCF7; test: Induction of apoptosis in human MCF7 cells expressing scrambled siRNA assessed as live cells at 1 uM after 24 hrs by Annexin-V-FITC/propidium iodide staining based flow cytometry (reference value: 97.93%); assay type: functional
[3] = tested on: MCF7; test: Cell cycle arrest in human MCF7 cells expressing VDR siRNA assessed as accumulation at S phase at 1 uM after 24 hrs by propidium iodide staining based flow cytometry (reference value: 32%); assay type: functional
[4] = tested on: MCF7; test: Cell cycle arrest in human MCF7 cells expressing scrambled siRNA assessed as accumulation at G2/M phase at 1 uM after 24 hrs by propidium iodide staining based flow cytometry (reference value: 19.6%); assay type: functional
[5] = Solubility of the compound in water at pH 7.4 by HPLC method; assay type: physicochemical
Procedure, shortened: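 Aqueous solubility measured at pH 7.4, with samples quantified by HPLC.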

[6] = tested on: PC-3; test: Antiproliferative activity against human PC3 cells after 24 hrs by MTT assay; assay type: functional, cell-based; conditions: PC-3, 24 h
[7] = tested on: BXPC-3; test: Antiproliferative activity against human BxPC3 cells after 24 hrs by MTT assay; assay type: functional, cell-based; conditions: BXPC-3, 24 h
[8] = tested on: MCF7; test: Induction of apoptosis in human MCF7 cells expressing scrambled siRNA assessed as late apoptotic cells at 1 uM after 24 hrs by Annexin-V-FITC/propidium iodide staining based flow cytometry (reference value: 0.98%); assay type: functional
[9] = tested on: MCF7; test: Induction of apoptosis in human MCF7 cells expressing VDR siRNA assessed as late apoptotic cells at 1 uM after 24 hrs by Annexin-V-FITC/propidium iodide staining based flow cytometry (reference value: 1.01%); assay type: functional
[10] = tested on: MCF7; test: Induction of apoptosis in human MCF7 cells expressing scrambled siRNA assessed as necrotic cells at 1 uM after 24 hrs by Annexin-V-FITC/propidium iodide staining based flow cytometry (reference value: 0.16%); assay type: functional
[11] = tested on: MCF7; test: Cell cycle arrest in human MCF7 cells expressing scrambled siRNA assessed as accumulation at S phase at 1 uM after 24 hrs by propidium iodide staining based flow cytometry (reference value: 29.79%); assay type: functional
[12] = tested on: MCF7; test: Induction of apoptosis in human MCF7 cells expressing VDR siRNA assessed as live cells at 1 uM after 24 hrs by Annexin-V-FITC/propidium iodide staining based flow cytometry (reference value: 98.35%); assay type: functional
[13] = tested on: MCF7; test: Cell cycle arrest in human MCF7 cells expressing scrambled siRNA assessed as accumulation at G0/G1 phase at 1 uM after 24 hrs by propidium iodide staining based flow cytometry (reference value: 49.28%); assay type: functional
[14] = tested on: MCF7; test: Cell cycle arrest in human MCF7 cells expressing VDR siRNA assessed as accumulation at G0/G1 phase at 1 uM after 24 hrs by propidium iodide staining based flow cytometry (reference value: 49.17%); assay type: functional
[15] = tested on: MCF7; test: Induction of apoptosis in human MCF7 cells expressing VDR siRNA assessed as early apoptotic cells at 1 uM after 24 hrs by Annexin-V-FITC/propidium iodide staining based flow cytometry (reference value: 0.49%); assay type: functional
[16] = tested on: MCF7; test: Antiproliferative activity against human MCF7 cells after 24 hrs by MTT assay; assay type: functional, cell-based; conditions: MCF7, 24 h
[17] = Half life in rat liver microsomes in presence of NADPH by HPLC method; assay type: ADME, microsome
Procedure, shortened: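 Compounds incubated with rat liver microsomes plus NADPH. Remaining compound quantified by HPLC at 0, 5, 10, 20, 30, 45, 60 and 90 min, and half-life calculated.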

[18] = tested on: MCF7; test: Cell cycle arrest in human MCF7 cells expressing VDR siRNA assessed as accumulation at G2/M phase at 1 uM after 24 hrs by propidium iodide staining based flow cytometry (reference value: 17.57%); assay type: functional
[19] = tested on: MCF7; test: Induction of apoptosis in human MCF7 cells expressing VDR siRNA assessed as necrotic cells at 1 uM after 24 hrs by Annexin-V-FITC/propidium iodide staining based flow cytometry (reference value: 0.15%); assay type: functional
[20] = tested on: MCF7; test: Antitumor activity against human MCF7 cells xenografted in Balb/c nude mouse assessed as reduction in tumor growth at 10 mg/kg, ip administered three times a week for three weeks starting from day 7 after tumor cell inoculation; assay type: functional, organism-based
Procedure, shortened: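 […] BALB/c-nu mice, 10 weeks old. 1×10^7 MCF-7 cells injected into the left fourth mammary fat pad; dosing began at about 50 mm3 tumour volume (day 7), n = 5 per group. Dosed ip at 10 mg/kg in ethanol/EL/saline 1:1:18, three times weekly for three weeks. Tumour volume by calipers = length × width² × 0.5; tumour weight and body weight recorded.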

[21] = tested on: MCF7; test: Antiproliferative activity against human MCF7 cells expressing VDR siRNA assessed as reduction in BrdU incorporation after 16 hrs by ELISA; assay type: functional, cell-based; conditions: MCF7, 16 h
[22] = Clearance in Sprague-Dawley rat at 20 mg/kg, ip by HPLC method; assay type: ADME, organism-based; conditions: in vivo
Procedure, shortened: (§1)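 Male Sprague-Dawley rats, 180–220 g, n = 3 per group. Dosed iv at 5 mg/kg or ip at 20 mg/kg in ethanol/EL/saline (1:1:18). Plasma sampled at 0, 0.083, 0.167, 0.25, 0.5, 1, 2, 4, 8, 12 and 24 h and centrifuged 12000 rpm for 10 min. Plasma drug measured by HPLC; parameters by PK modelling; mean ± SD.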

[23] = target: T1, Vitamin D3 receptor (Homo sapiens, UniProt P11473); test: Displacement of fluormone VDR red from human full-length VDR after 4 hrs by fluorescence polarization assay
T1 sequence (P11473 whole entry): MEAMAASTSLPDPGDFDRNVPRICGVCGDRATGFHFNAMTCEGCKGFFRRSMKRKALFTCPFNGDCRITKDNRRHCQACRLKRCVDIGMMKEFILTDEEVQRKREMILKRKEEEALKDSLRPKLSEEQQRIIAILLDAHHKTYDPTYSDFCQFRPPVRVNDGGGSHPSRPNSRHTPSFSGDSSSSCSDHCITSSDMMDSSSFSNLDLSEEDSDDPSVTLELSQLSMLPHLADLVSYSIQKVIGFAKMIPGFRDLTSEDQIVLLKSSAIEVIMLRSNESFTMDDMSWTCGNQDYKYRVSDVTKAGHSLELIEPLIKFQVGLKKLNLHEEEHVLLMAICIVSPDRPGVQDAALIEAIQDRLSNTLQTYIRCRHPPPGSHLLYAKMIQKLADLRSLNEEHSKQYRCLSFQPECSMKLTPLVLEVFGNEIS

[24] = Mean residence time in Sprague-Dawley rat at 20 mg/kg, ip by HPLC method; assay type: ADME, organism-based; conditions: in vivo; procedure, shortened: as §1
[25] = Mean residence time in Sprague-Dawley rat at 5 mg/kg, iv by HPLC method; assay type: ADME, organism-based; conditions: in vivo; procedure, shortened: as §1
[26] = Clearance in Sprague-Dawley rat at 5 mg/kg, iv by HPLC method; assay type: ADME, organism-based; conditions: in vivo; procedure, shortened: as §1
[27] = Half life in Sprague-Dawley rat at 20 mg/kg, ip by HPLC method; assay type: ADME, organism-based; conditions: in vivo; procedure, shortened: as §1
[28] = AUC in Sprague-Dawley rat at 5 mg/kg, iv by HPLC method; assay type: ADME, organism-based; conditions: in vivo; procedure, shortened: as §1
[29] = Half life in Sprague-Dawley rat at 5 mg/kg, iv by HPLC method; assay type: ADME, organism-based; conditions: in vivo; procedure, shortened: as §1
[30] = Bioavailability in Sprague-Dawley rat at 20 mg/kg, ip by HPLC method; assay type: ADME, organism-based; conditions: in vivo; procedure, shortened: as §1
[31] = AUC in Sprague-Dawley rat at 20 mg/kg, ip by HPLC method; assay type: ADME, organism-based; conditions: in vivo; procedure, shortened: as §1
[32] = target: T2, Retinoic acid receptor RXR-alpha/Vitamin D3 receptor (Homo sapiens, UniProt P11473+P19793); test: Transactivation of recombinant human VDR/RXRalpha expressed in HEK293 cells after 24 hrs by Dual-luciferase reporter gene assay; assay type: cell-based
T2 sequence (P11473 whole entry): T1 sequence (P11473 whole entry)
T2 sequence (P19793 whole entry): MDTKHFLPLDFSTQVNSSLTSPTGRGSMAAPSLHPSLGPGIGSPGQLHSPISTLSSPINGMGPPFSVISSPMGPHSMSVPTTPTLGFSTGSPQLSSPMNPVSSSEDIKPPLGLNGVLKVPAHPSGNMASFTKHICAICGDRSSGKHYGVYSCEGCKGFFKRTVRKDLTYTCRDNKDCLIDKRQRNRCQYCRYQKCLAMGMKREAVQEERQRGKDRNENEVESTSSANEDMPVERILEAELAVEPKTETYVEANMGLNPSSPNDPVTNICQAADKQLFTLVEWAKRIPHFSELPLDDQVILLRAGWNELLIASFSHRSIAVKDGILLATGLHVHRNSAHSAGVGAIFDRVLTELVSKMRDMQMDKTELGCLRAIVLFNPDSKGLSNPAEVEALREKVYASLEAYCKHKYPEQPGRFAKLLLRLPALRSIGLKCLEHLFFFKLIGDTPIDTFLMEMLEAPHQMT

Structure (SMILES) | Activity [1] [%] | Activity [2] [%] | Activity [3] [%] | Activity [4] [%] | solubility [5] [µg/mL] | IC50 [6] [µM] | IC50 [7] [µM] | Activity [8] [%] | Activity [9] [%] | Activity [10] [%] | Activity [11] [%] | Activity [12] [%] | Activity [13] [%] | Activity [14] [%] | Activity [15] [%] | IC50 [16] [µM] | half-life [17] [h] | Activity [18] [%] | Activity [19] [%] | further results
CCN(CC)CCNC(=O)c1ccc(C(CC)(CC)c2ccc(OCSc3ccccc3)c(C)c2)n1CC | 0.59 | 96.21 | 30.12 | 11.15 | 25.6 (≈ 47.8 µM) | 2.23 | 5.67 | 2.85 | 1.78 | 0.35 | 31.59 | 97.03 | 55.65 | 51.65 | 0.71 | 4.9 | 0.895 | 17.07 | 0.47 | 
CCn1c(C(=O)N[C@@H](C)CO)ccc1C(CC)(CC)c1ccc(OCC(O)C(C)(C)C)c(C)c1 (some centres undefined) | 1.31 | 95.55 | 29.44 | 11.69 | 1.7 (≈ 3.6 µM) | 8.5 | 15.8 | 2.88 | 1.79 | 0.26 | 31.41 | 96.87 | 55.43 | 51.05 | 0.99 | 18.2 | 0.429 | 18.59 | 0.35 | Activity [20]: Active; IC50 [21]: > 50 µM; CL/F [22]: 55.2 mL/min; IC50 [23]: 0.115 µM; MRT [24]: 5.5 h; MRT [25]: 5.54 h; clearance [26]: 18 mL/min; half-life [27]: 3.47 h; AUC [28]: 4650 ng·h/mL; half-life [29]: 2.89 h; bioavailability [30]: 32.5%; AUC [31]: 6040 ng·h/mL; EC50 [32]: 0.00681 µM
CCN(CC)CCNC(=O)c1cc(C(CC)(CC)c2ccc(OCSC)c(C)c2)cn1CC | 1.17 | 95.2 | 30.37 | 12.37 | 198 (≈ 418 µM) | 9.54 | 4.11 | 3.24 | 1.91 | 0.39 | 30.52 | 96.68 | 55.62 | 51.44 | 0.91 | 4.64 | 0.802 | 16.92 | 0.5 | 
CCN(CC)CCNC(=O)c1cc(C(CC)(CC)c2ccc(OCSc3ccccc3)c(C)c2)cn1CC | 1.01 | 94.44 | 30.97 | 11.15 | 0.6 (≈ 1.12 µM) | 2.62 | 5.37 | 3.65 | 1.91 | 0.9 | 31.75 | 97.14 | 55.79 | 50.29 | 0.58 | 4.7 | 1.19 | 17.3 | 0.37 | 
